Data on 34 molecules can be found in ChEMBL document CHEMBL2163251, “Synthesis and pharmacological evaluation of indolinone derivatives as novel ghrelin receptor antagonists” (Bioorg Med Chem, 2012).

Data set [1] concerns the target T1, Growth hormone secretagogue receptor type 1 (Homo sapiens, UniProt Q92847). The data set can be described thus: Antagonist activity at human GHSR1 expressed in CHO-CREluc cells after 4 hrs by Luciferase reporter assay. Format: functional, cell-based. In short, it runs like this: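 hGHSR1a stably cloned into CHO line carrying CRE-luciferase reporter (six CRE upstream of firefly luciferase). Cells plated in MEM with 10% dialysed FBS. Stimulation medium held 0.1 µM forskolin and 3 nM human ghrelin. Luciferase read by photon counting.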
For orientation: Reporter assays use an easily measured gene product as a stand-in for the process of interest.

The target of data set [2] is T1, Growth hormone secretagogue receptor type 1. Nature of the data set: Displacement of [125I]-ghrelin from human GHSR1 expressed in CHO-CREluc cells after 1 hr by scintillation counting. Format: cell-based. In a few lines:
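Crude membranes from CHO-CREluc-hGHSR1a cells were homogenized in TM buffer (10 mM Tris-HCl pH 7.4, 10 mM MgCl2) and spun at 40,000g. Incubated 1 h in TM buffer with 0.25% BSA and 10% dialysed FBS, 0.25 nM [125I] human ghrelin and increasing compound concentrations. Harvested on PEI-pretreated GF/B filters and washed with cold buffer. Bound radioactivity counted by scintillation.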
Background: Loss of bound radioactivity is the signal in a displacement assay; it reports binding, not function.

Data set [3] concerns Mus musculus. The data set can be described thus: Effect of glucose tolerance in fasted C57/BL6N mouse assessed as inhibition of glucose excursion at 30 mg/kg, po measured after 20 to 120 mins by IPGTT.
Data set [4] relates to P-glycoprotein. The data set can be described thus: P-glycoprotein-mediated efflux ratio of the compound. The class given is ADME. As to conditions: not told.

SMILES strings stand for the structures. Active and inactive are the calls of the source. The rule behind the calls is not given here.

T1 sequence (Q92847 whole entry): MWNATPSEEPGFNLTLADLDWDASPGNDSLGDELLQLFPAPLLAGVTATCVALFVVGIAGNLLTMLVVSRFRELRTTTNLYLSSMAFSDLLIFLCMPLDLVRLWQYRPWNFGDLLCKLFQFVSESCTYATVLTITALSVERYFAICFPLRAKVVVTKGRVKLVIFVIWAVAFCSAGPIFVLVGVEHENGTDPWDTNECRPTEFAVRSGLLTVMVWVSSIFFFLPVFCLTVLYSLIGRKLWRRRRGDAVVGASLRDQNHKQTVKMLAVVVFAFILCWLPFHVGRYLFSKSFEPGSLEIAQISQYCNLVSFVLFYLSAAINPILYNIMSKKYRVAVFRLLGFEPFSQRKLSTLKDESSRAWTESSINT

For the molecule `CN(C)[C@@H]1CCN(CC(=O)NC2(c3ccc(Cl)c(Cl)c3)C(=O)Nc3cc(Cl)cc(Cl)c32)C1` (stereo partly drawn), the IC50 in data set [1] was found to be 25 nM.
On the same count and under the same terms, with `CN(C)[C@H]1CCN(CC(=O)NC2(c3ccc(Cl)c(Cl)c3)C(=O)Nc3cc(Cl)cc(Cl)c32)C1` (stereo partly drawn) the figure was 110 nM.
In data set [1], `CN1CCN(CC(=O)N[C@]2(c3ccc(Cl)cc3)C(=O)Nc3cc(Cl)c(Cl)cc32)CC1` had an IC50 of 47 nM. In data set [2], this molecule registered a Ki of 249 nM.
In the case of `CCC1=C(C)CN(C(=O)NCCc2ccc(S(=O)(=O)NC(=O)N[C@H]3CC[C@H](C)CC3)cc2)C1=O`, the inhibition result in data set [3] was “Active”.
Consider `Cc1ccc2c(c1Cl)C(NC(=O)CN1CCN(C)CC1)(c1ccc(Cl)cc1)C(=O)N2` (racemic), for which, in data set [1], the IC50 came out at 1160 nM.
On to `Cc1cc2c(cc1Cl)NC(=O)C2(NC(=O)CN1CCN(C)CC1)c1ccc(Cl)cc1` (racemic), for which, in data set [1], the IC50 stood at 213 nM. This molecule yielded a Ki in data set [2] of 392 nM.
As for `Cc1cc2c(cc1Cl)NC(=O)C2(NC(=O)CN1CCN(C)CC1)c1cccc(Cl)c1` (racemic), inhibition in data set [1] was half-maximal at 1180 nM (IC50).
As to `Cc1cc2c(cc1Cl)NC(=O)C2(NC(=O)CN1CCN(C)CC1)c1ccccc1Cl` (racemic), the IC50 in data set [1] was > 10000 nM.
The molecule `Cc1cc2c(cc1Cl)NC(=O)C2(NC(=O)CN1CCN(C)CC1)c1ccc(Cl)c(Cl)c1` (racemic) returned an IC50 in data set [1] of 220 nM. Besides, the Ki in data set [2] was > 1000 nM.
As to `Cc1cc2c(cc1Cl)NC(=O)C2(NC(=O)CN1CCN(C)CC1)c1ccc(Cl)cc1Cl` (racemic), in data set [1], the IC50 is > 10000 nM.
In turn, `CCN1CCN(CC(=O)NC2(c3ccc(Cl)cc3)C(=O)Nc3cc(Cl)c(C)cc32)CC1` (racemic) came in with an IC50 in data set [1] of 129 nM. Also, the affinity in data set [2], expressed as Ki, was 286 nM.
On to `Cc1cc2c(cc1Cl)NC(=O)C2(NC(=O)CN1CCNCC1)c1ccc(Cl)cc1` (racemic), for which the IC50 in data set [1] was > 10000 nM.
For `Cc1cc2c(cc1Cl)NC(=O)C2(NC(=O)CN1CCN(Cc2ccccc2)CC1)c1ccc(Cl)cc1` (racemic), in data set [1], the IC50 is > 10000 nM.
On to `Cc1cc2c(cc1Cl)NC(=O)C2(NC(=O)CN1CCN(c2ccncc2)CC1)c1ccc(Cl)cc1` (racemic), for which the IC50 in data set [1] is > 10000 nM.
`CCN1CCN(CC(=O)NC2(c3ccc(Cl)cc3)C(=O)Nc3cc(Cl)c(Cl)cc32)CC1` (racemic) yielded an IC50 in data set [1] of 110 nM. Also, affinity in data set [2] was put at a Ki of 202 nM.
For the molecule `CN(C)CCN(C)CC(=O)NC1(c2ccc(Cl)cc2)C(=O)Nc2cc(Cl)c(Cl)cc21` (racemic), the IC50 in data set [1] was > 10000 nM.
On the same count and under the same terms, the figure for `CC1CCN(CC(=O)NC2(c3ccc(Cl)cc3)C(=O)Nc3cc(Cl)c(Cl)cc32)CC1` (racemic) is 2540 nM.
The same measure, in the same setting: with `CN1CCN(CC(=O)NC2(c3ccc(Cl)cc3)C(=O)Nc3cc(Cl)c(Cl)c(Cl)c32)CC1` (racemic) the figure was 273 nM; with `CN1CCN(CC(=O)NC2(c3ccc(C(C)(C)C)cc3)C(=O)Nc3cc(Cl)c(Cl)cc32)CC1` (single isomer, unassigned; (+)), 1470 nM.
Consider `C=CCN1CCN(CC(=O)NC2(c3ccc(Cl)c(Cl)c3)C(=O)Nc3cc(Cl)cc(Cl)c32)CC1` (single isomer, unassigned; (+)), for which the IC50 in data set [1] turned out to be 38 nM. Further, in data set [2], the Ki was found to be 121 nM.
`CN1CCCN(CC(=O)NC2(c3ccc(Cl)c(Cl)c3)C(=O)Nc3cc(Cl)cc(Cl)c32)CC1` (single isomer, unassigned; (+)) came in with an IC50 in data set [1] of 64 nM.
`CN(C)C1CCN(CC(=O)NC2(c3ccc(Cl)c(Cl)c3)C(=O)Nc3cc(Cl)cc(Cl)c32)CC1` (single isomer, unassigned; (+)) returned an IC50 in data set [1] of 239 nM.
On the same count and under the same terms, with `CCN1CCCC(CC(=O)NC2(c3ccc(Cl)c(Cl)c3)C(=O)Nc3cc(Cl)cc(Cl)c32)C1` (single isomer, unassigned; (+)) the figure was 47 nM; with `CCN1CCN(CC(=O)NC2(c3ccc(Cl)c(Cl)c3)C(=O)Nc3cc(Cl)cc(Cl)c32)CC1=O` (single isomer, unassigned; (+)), 2780 nM.
Turning to `CCN1CCC(CC(=O)NC2(c3ccc(Cl)c(Cl)c3)C(=O)Nc3cc(Cl)cc(Cl)c32)CC1` (single isomer, unassigned; (+)), 1 nM corresponded to half-maximal inhibition in data set [1] (IC50). The same molecule yielded a Ki in data set [2] of 3 nM. Moreover, the efflux ratio in data set [4] was 58.
In data set [1], `CN1CCN(CC(=O)NC2(c3ccc(Cl)cc3)C(=O)Nc3cc(Cl)ccc32)CC1` (single isomer, unassigned; (+)) showed an IC50 of 140 nM.
Still for that read-out and setting: with `CN1CCN(CC(=O)NC2(c3ccc(Cl)cc3)C(=O)Nc3c(Cl)cc(Cl)cc32)CC1` (single isomer, unassigned; (+)) the figure was 1390 nM; with `CN1CCN(CC(=O)NC2(c3ccc(Cl)c(Cl)c3)C(=O)Nc3cc(Cl)ccc32)CC1` (single isomer, unassigned; (+)), 111 nM.
In data set [1], `CN1CCN(CC(=O)NC2(c3ccc(Cl)cc3)C(=O)Nc3cc(Cl)cc(Cl)c32)CC1` (single isomer, unassigned; (+)) returned an IC50 of 72 nM. Moreover, the Ki in data set [2] came out at 44 nM.
`CN1CCN(CC(=O)NC2(c3ccc(Cl)c(Cl)c3)C(=O)Nc3cc(Cl)cc(Cl)c32)CC1` (single isomer, unassigned; (+)): the IC50 in data set [1] came out at 24 nM.
`COc1ccc(C2(NC(=O)CN3CCN(C)CC3)C(=O)Nc3cc(Cl)c(Cl)cc32)cc1` (single isomer, unassigned; (+)): the IC50 in data set [1] amounted to 700 nM.
Same read-out and setting: the figure for `Cc1cc2c(cc1Cl)C(NC(=O)CN1CCN(C)CC1)(c1ccc(Cl)cc1)C(=O)N2` (single isomer, unassigned; (+)) is 251 nM; for `COc1ccc(C2(NC(=O)CN3CCN(C)CC3)C(=O)Nc3cc(Cl)c(C)cc32)cc1` (single isomer, unassigned; (+)) it is 525 nM; for `CN1CCN(CC(=O)NC2(c3ccc(Cl)cc3)C(=O)Nc3cc(Cl)c(Cl)cc32)CC1` (single isomer, unassigned; (-)) it is > 10000 nM.

For orientation: IC50 means the concentration that inhibits the measured activity by half. A higher IC50 goes with lower potency. What is called Ki is the dissociation constant of the complex between target and ligand, obtained from inhibition or displacement. High values mean weaker binding, low ones tighter binding. By efflux ratio is commonly meant a quotient of directional permeabilities that is used to spot active efflux.
